From ChEMBL document CHEMBL1147807, “Identification of 2-acylaminothiophene-3-carboxamides as potent inhibitors of FLT3” (Bioorg Med Chem Lett, 2006)
pIC50: −log10 of the molar value.

How the values were obtained:
[1] = biological target: Tyrosine-protein kinase ABL1 (Homo sapiens) (UniProt P00519); test: Inhibition of human Abl kinase at 3 uM in presence of 10 uM ATP
In short: (§1)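 Selectivity panel run at a single compound concentration of 3 µM with 10 µM ATP. Read-out is % inhibition of each kinase. Values are averages of duplicate experiments.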

[2] = biological target: Mitogen-activated protein kinase 10 (Homo sapiens) (UniProt P53779); test: Inhibition of human JNK3 at 3 uM in presence of 10 uM ATP; in short: as §1
Mitogen-activated protein kinase 10 (Homo sapiens), sequence (P53779 whole entry): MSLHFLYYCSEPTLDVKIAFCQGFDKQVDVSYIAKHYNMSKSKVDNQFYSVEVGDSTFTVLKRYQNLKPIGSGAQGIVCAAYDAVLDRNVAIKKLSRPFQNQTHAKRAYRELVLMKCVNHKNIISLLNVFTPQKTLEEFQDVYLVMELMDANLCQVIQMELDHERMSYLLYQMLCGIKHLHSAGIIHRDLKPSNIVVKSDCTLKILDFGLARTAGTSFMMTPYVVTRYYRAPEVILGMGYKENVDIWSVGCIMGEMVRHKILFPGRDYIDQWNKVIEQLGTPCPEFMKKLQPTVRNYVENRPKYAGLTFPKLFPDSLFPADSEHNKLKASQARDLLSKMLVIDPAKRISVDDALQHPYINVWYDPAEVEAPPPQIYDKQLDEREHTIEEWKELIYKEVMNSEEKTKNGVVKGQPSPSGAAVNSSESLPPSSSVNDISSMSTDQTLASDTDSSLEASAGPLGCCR

[3] = biological target: Tyrosine-protein kinase receptor UFO (Homo sapiens) (UniProt P30530); test: Inhibition of human Axl kinase at 3 uM in presence of 10 uM ATP; in short: as §1
[4] = species: Rattus norvegicus; test: Inhibition of rat AMPK at 3 uM in presence of 10 uM ATP; in short: as §1
[5] = biological target: T1, Serine/threonine-protein kinase D2 (Homo sapiens) (UniProt Q9BZL6); test: Inhibition of human PKD2 at 3 uM in presence of 10 uM ATP; in short: as §1
T1 sequence (whole entry): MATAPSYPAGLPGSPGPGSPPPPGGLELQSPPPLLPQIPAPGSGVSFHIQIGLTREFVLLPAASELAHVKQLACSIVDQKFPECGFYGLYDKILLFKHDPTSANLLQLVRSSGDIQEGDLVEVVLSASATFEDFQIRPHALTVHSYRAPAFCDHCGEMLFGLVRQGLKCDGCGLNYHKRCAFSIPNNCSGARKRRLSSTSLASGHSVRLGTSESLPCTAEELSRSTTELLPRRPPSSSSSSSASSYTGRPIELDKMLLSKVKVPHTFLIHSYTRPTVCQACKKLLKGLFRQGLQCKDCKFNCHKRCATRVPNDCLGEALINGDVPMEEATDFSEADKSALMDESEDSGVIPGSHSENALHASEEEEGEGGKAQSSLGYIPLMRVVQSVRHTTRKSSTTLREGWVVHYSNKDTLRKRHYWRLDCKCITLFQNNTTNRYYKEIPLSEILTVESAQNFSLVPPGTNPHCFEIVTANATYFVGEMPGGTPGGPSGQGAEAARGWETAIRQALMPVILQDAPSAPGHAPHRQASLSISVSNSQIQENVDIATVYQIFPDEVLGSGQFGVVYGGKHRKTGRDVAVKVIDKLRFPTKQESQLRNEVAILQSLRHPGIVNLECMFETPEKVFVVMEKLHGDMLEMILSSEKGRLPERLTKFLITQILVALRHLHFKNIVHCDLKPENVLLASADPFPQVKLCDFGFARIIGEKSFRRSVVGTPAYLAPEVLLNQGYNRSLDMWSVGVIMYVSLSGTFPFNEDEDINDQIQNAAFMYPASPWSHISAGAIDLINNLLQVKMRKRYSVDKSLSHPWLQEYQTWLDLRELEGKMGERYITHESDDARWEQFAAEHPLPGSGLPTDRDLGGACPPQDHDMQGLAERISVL

[6] = biological target: Tyrosine-protein kinase ABL2 (Homo sapiens) (UniProt P42684); test: Inhibition of human Arg kinase at 3 uM in presence of 10 uM ATP; in short: as §1
[7] = biological target: Ribosomal protein S6 kinase alpha-1 (Homo sapiens) (UniProt Q15418); test: Inhibition of human Rsk1 at 3 uM in presence of 10 uM ATP; in short: as §1
Ribosomal protein S6 kinase alpha-1 (Homo sapiens), sequence (Q15418 whole entry): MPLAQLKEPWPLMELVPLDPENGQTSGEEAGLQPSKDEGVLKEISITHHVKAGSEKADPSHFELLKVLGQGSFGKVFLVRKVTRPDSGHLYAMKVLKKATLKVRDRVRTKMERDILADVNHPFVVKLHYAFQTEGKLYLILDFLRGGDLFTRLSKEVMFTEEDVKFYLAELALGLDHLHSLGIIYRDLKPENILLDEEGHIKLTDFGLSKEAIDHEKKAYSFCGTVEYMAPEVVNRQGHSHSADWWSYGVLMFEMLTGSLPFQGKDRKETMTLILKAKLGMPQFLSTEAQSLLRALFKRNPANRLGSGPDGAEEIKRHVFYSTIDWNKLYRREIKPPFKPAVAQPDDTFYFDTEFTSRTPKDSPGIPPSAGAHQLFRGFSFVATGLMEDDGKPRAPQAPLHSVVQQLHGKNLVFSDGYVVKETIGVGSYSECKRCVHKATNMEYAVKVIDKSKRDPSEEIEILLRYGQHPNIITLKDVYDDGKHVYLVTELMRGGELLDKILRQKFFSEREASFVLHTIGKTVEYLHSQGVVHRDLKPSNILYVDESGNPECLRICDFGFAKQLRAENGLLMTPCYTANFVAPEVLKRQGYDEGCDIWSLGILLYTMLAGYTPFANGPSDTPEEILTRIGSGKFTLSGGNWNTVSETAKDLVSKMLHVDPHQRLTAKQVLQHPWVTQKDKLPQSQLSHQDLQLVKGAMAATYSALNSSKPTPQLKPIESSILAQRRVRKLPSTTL

[8] = biological target: Tyrosine-protein kinase Fyn (Homo sapiens) (UniProt P06241); test: Inhibition of human Fyn at 3 uM in presence of 10 uM ATP; in short: as §1
Tyrosine-protein kinase Fyn (Homo sapiens), sequence (P06241 2-537 limits assumed): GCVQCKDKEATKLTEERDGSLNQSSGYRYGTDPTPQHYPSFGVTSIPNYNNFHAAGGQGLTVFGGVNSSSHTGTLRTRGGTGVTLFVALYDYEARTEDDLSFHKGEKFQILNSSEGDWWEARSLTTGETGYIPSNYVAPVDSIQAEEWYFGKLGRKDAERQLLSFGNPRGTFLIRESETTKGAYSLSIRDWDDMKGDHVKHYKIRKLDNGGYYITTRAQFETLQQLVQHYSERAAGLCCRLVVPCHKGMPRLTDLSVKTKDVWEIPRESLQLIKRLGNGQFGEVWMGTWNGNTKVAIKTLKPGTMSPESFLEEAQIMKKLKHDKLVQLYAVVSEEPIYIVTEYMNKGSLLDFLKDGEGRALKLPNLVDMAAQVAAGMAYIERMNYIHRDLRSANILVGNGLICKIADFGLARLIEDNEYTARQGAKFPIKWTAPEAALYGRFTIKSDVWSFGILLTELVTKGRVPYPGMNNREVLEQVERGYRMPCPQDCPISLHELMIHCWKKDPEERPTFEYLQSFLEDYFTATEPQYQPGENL

[9] = biological target: Cyclin-dependent kinase 7/ cyclin H (Homo sapiens) (UniProt P51946+P50613); test: Inhibition of human CDK7/cyclin H/MAT1 at 3 uM in presence of 10 uM ATP; type: protein-complex assay; in short: as §1
[10] = biological target: Tyrosine-protein kinase Lyn (Homo sapiens) (UniProt P07948); test: Inhibition of human Lyn at 3 uM in presence of 10 uM ATP; in short: as §1
[11] = test system: MV4-11; test: Antiproliferative activity against human MV4-11 cells
[12] = biological target: Hepatocyte growth factor receptor (Homo sapiens) (UniProt P08581); test: Inhibition of human Met at 3 uM in presence of 10 uM ATP; in short: as §1
Hepatocyte growth factor receptor (Homo sapiens), sequence (P08581 whole entry): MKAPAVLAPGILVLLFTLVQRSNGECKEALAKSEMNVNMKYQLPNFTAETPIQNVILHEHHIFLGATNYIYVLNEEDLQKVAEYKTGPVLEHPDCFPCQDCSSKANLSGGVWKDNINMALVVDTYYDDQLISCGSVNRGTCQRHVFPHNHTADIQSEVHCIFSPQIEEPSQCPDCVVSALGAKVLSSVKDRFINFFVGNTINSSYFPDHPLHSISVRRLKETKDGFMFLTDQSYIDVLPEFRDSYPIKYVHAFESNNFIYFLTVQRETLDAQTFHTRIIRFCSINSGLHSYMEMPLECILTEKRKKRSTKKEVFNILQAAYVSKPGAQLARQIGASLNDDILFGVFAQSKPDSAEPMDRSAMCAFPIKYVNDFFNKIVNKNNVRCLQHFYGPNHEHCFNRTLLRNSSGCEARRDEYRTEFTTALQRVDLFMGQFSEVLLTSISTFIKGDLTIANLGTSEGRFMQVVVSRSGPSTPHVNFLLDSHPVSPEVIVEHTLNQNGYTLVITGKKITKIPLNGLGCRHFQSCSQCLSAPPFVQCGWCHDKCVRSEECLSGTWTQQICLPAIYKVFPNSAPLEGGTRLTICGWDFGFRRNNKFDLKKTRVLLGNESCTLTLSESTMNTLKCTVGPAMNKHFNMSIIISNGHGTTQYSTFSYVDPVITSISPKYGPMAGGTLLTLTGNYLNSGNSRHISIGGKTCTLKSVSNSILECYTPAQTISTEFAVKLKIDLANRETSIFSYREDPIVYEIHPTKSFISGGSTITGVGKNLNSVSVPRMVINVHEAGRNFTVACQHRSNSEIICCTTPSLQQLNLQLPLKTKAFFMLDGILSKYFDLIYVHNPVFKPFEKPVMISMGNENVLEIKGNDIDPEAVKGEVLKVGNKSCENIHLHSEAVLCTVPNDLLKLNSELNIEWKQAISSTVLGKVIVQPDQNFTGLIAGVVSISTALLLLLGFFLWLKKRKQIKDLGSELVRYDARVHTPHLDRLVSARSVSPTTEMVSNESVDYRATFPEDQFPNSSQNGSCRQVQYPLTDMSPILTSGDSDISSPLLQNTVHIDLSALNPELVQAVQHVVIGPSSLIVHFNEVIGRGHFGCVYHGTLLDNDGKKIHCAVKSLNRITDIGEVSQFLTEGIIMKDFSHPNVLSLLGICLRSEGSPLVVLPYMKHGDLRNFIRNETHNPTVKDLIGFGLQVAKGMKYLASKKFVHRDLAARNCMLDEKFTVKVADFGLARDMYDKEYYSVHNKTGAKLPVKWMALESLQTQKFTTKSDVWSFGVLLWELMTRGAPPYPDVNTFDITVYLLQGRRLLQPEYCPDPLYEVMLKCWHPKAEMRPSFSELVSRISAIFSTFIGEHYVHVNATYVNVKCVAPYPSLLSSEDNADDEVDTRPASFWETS

[13] = biological target: Tyrosine-protein kinase BTK (Homo sapiens) (UniProt Q06187); test: Inhibition of human BTK kinase at 3 uM in presence of 10 uM ATP; in short: as §1
[14] = biological target: Glycogen synthase kinase-3 beta (Homo sapiens) (UniProt P49841); test: Inhibition of human GSK3-beta at 3 uM in presence of 10 uM ATP; in short: as §1
Glycogen synthase kinase-3 beta (Homo sapiens), sequence (P49841 whole entry, looked up): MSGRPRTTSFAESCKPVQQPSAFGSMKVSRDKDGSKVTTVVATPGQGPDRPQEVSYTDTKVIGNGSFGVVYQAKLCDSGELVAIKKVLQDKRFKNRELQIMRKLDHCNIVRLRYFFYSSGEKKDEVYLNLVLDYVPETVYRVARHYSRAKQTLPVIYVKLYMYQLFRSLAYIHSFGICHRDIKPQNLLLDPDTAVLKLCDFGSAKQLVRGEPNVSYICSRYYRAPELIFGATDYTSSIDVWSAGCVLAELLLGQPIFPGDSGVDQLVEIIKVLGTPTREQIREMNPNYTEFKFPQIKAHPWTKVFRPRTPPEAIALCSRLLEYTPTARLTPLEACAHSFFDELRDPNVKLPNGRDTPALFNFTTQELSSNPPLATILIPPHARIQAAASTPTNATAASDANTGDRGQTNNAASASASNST

[15] = biological target: T2, Cytoplasmic tyrosine-protein kinase BMX (Homo sapiens) (UniProt P51813); test: Inhibition of human Bmx kinase at 3 uM in presence of 10 uM ATP; in short: as §1
T2 sequence (whole entry): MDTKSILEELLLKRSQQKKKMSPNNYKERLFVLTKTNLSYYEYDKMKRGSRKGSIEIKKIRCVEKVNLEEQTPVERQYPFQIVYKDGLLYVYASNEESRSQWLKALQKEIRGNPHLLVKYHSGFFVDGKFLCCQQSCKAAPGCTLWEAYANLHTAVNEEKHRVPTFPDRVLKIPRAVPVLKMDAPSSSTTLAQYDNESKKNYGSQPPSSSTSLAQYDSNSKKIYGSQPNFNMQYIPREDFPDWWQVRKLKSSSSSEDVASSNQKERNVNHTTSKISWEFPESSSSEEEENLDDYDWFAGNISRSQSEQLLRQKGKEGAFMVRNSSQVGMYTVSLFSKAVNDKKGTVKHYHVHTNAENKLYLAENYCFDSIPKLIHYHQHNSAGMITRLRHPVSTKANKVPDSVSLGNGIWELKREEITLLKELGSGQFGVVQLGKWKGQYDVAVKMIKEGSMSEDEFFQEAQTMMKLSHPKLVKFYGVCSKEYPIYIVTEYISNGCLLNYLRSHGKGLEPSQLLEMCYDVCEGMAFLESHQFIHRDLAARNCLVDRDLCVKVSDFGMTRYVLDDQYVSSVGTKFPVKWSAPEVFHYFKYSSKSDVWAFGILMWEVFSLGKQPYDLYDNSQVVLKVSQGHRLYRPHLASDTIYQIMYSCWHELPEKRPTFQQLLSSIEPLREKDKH

[16] = biological target: RAF proto-oncogene serine/threonine-protein kinase (Homo sapiens) (UniProt P04049); test: Inhibition of human c-RAF at 3 uM in presence of 10 uM ATP; in short: as §1

Tyrosine-protein kinase ABL1 (Homo sapiens), sequence (P00519 whole entry): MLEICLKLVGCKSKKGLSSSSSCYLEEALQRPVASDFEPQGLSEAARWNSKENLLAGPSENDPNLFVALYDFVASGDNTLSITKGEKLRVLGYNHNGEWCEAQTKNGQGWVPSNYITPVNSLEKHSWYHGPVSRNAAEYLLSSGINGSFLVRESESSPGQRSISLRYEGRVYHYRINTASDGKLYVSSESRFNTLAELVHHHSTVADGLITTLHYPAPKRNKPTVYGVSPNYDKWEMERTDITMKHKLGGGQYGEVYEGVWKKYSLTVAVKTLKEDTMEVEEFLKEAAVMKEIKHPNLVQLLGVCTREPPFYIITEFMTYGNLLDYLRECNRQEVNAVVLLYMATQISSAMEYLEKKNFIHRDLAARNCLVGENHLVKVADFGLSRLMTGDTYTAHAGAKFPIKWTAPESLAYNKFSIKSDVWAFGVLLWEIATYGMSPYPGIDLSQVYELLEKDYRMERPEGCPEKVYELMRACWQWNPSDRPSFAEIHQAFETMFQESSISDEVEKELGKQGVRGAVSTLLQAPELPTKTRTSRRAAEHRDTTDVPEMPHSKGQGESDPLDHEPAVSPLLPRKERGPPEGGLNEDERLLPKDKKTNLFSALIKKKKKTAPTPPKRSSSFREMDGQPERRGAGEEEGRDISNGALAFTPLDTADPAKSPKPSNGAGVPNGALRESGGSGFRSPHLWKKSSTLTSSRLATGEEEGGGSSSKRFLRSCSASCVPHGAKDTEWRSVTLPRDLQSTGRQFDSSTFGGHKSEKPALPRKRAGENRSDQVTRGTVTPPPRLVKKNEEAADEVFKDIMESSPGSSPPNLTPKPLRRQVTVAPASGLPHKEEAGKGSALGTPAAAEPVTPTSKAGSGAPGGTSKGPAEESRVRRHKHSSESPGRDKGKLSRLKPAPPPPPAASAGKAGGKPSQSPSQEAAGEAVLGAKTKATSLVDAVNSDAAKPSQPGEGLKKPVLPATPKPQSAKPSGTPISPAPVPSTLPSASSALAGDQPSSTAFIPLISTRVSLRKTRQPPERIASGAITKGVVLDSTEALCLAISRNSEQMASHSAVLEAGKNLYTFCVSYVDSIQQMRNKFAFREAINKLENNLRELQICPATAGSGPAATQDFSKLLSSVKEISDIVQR

- inhibition [1]: 21%
- inhibition [2]: -6%
- inhibition [3]: -10%
- inhibition [4]: -4%
- inhibition [5]: -7%
- inhibition [6]: 49%
- inhibition [7]: 3%
- inhibition [8]: 33%
- inhibition [9]: -1%
- inhibition [10]: 21%
- pIC50 [11]: 6.47
- inhibition [12]: 13%
- inhibition [13]: 14%
- inhibition [14]: -2%
- inhibition [15]: 9%
- inhibition [16]: -1%
SMILES: COc1ccc(C(=O)Nc2sc3c(c2C(N)=O)CCCC3)cc1OC
